Read-outs that look alike come from different tables or passages of the source.
Columns and labels:
P. falciparum (3D7) = experiment: Anti-plasmodial SYBR green assay, P. falciparum 3D7 blood parasites; format: cell-based, Plasmodium falciparum
[1] = test system: L. infantum promastigotes; experiment: Anti-leishmanial MTT viability assay, L. infantum promastigotes; format: cell-based, Leishmania (L.) infantum
T. cruzi epimastigotes = experiment: Anti-T. cruzi MTT viability assay, epimastigotes; format: cell-based, Trypanosoma cruzi
[2] = test system: L. amazonensis promastigotes; experiment: Anti-leishmanial MTT viability assay, L. amazonensis promastigotes; format: cell-based, Leishmania (L.) amazonensis
[3] = test system: intracellular L. (L.) amazonensis amastigotes; experiment: Intracellular L.; format: cell-based, Leishmania (L.) amazonensis; conditions: for intracellular parasitism (in words): 6.125, 25, 50 or 100 μM, 24 h; for reduction of the amastigote number over the control group: at higher concentrations, 24 h incubation, infected BALB/c macrophages
Outline: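 BALB/c bone-marrow-derived macrophages infected with stationary-phase L. (L.) amazonensis promastigotes (MHOM/BR/1973/M2269) at MOI 10 for 1 h, washed three times with PBS, then held 24 h at 33 °C, 5% CO2. Test compound added at 6.125, 25, 50 or 100 μM for 24 h at 33 °C. Cells washed, MeOH-fixed and stained; amastigotes counted in 300 cells on triplicate coverslips. Percent reduction taken versus untreated infected cells; two independent experiments.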

P. falciparum [4] = conditions: cited from earlier work
HepG2 = experiment: Cytotoxicity on HepG2 cells; format: cell-based; conditions: HepG2, 24 h, MTT
P. falciparum [5] = experiment: Stage-specific inhibitory activity on highly-synchronized parasites; format: cell-based, Plasmodium falciparum; conditions: 10-fold IC50, synchronized parasites
P. falciparum [6] = experiment: In vitro association with artesunate; format: cell-based, Plasmodium falciparum; conditions: isobologram analysis
HepG2 cells = experiment: HepG2 cell morphology by microscopy after treatment; format: cell-based, human; conditions: 24 h, concentration 10-fold higher than IC50 (10 μM)
T. brucei rhodesiense = conditions: cited from earlier work
T. cruzi = conditions: cited from earlier work
Leishmania donovani = conditions: cited from earlier work
[7] = Plasmodium falciparum, 3D7, read-out: P. falciparum (3D7) EC50+/−S.D., 3D7 sensitive strain, SYBR green

Row | EC50 (P. falciparum (3D7); [7]) | SMILES | anti-plasmodial activity against P. falciparum (in words) (P. falciparum (3D7)) | other results
1 | > 10 µM | O=C(NCCCCNCCCNC(=O)c1nc2ccccc2[nH]1)c1nc2ccccc2[nH]1 [Compound 39] | – | –
2 | > 10 µM | O=C(NCCCCCNC(=O)c1ccc[nH]1)c1ccc[nH]1 [Compound 28] | – | –
3 | > 10 µM | O=C(NCCCCNCCCNC(=O)c1ccc(Br)s1)c1ccc(Br)s1 [Compound 42] | – | intracellular parasitism (in words) [3]: reduced in a dose-dependent manner; reduction of the amastigote number over the control group [3]: approximately 80%; anti-parasitic activity against L. (L.) amazonensis (in words) [2]: active, but considerably less potent
4 | > 10 µM | Cc1ccc(C(=O)NCCCCNCCCNC(=O)c2ccc(C)s2)s1 [Compound 43] | – | –
5 | > 10 µM | Cc1cccc(C(=O)NCCCCNCCCNC(=O)c2cccc(C)n2)n1 [Compound 47] | – | –
6 | > 10 µM | O=C(NCCCCNCCCNC(=O)c1cccc(Cl)n1)c1cccc(Cl)n1 [Compound 46] | – | –
7 | > 10 µM | O=C(NCCCCNCCCNC(=O)c1cc2ccccc2[nH]1)c1cc2ccccc2[nH]1 [Compound 38] | – | –
8 | 7 ± 1 µM | O=C(NCCCCNCCCNC(=O)c1cc(Br)c[nH]1)c1cc(Br)c[nH]1 [Compound 31, 2,21-debromopseudoceratidine] | – | –
9 | 3 ± 1 µM | O=C(NCCCCNCCCNC(=O)c1cc(Br)c(Br)o1)c1cc(Br)c(Br)o1 [Compound 50] | – | intracellular parasitism (in words) [3]: reduced in a dose-dependent manner; reduction of the amastigote number over the control group [3]: approximately 80%; anti-parasitic activity against L. (L.) amazonensis (in words) [2]: active, but considerably less potent
10 | > 10 µM | O=C(NCCCCNCCCNC(=O)c1cc(Cl)c(Cl)[nH]1)c1cc(Cl)c(Cl)[nH]1 [Compound 33] | completely inactive | –
11 | > 10 µM | O=C(NCCCCNCCCNC(=O)c1ccc(F)[nH]1)c1ccc(F)[nH]1 [Compound 35] | completely inactive | –
12 | > 10 µM | O=C(NCCCCNCCCNC(=O)c1ccc[nH]1)c1ccc[nH]1 [Compound 29] | completely inactive | –

More lines, now with the values behind:

Row | SMILES | EC50 (P. falciparum (3D7); [7]) | anti-plasmodial activity against P. falciparum (in words) (P. falciparum (3D7)) | other results
13 | [N-]=[N+]=NCC(=O)N(CCCCNC(=O)c1cc(Br)c(Br)[nH]1)CCCNC(=O)c1cc(Br)c(Br)[nH]1 [Compound 17] | > 10 µM | inactive | anti-parasitic activity against L. (L.) infantum (in words) [1]: inactive; anti-parasitic activity against T. cruzi (in words) (T. cruzi epimastigotes): inactive; anti-parasitic activity against L. (L.) amazonensis (in words) [2]: inactive
14 | O=C(NCCSCCNC(=O)c1cc(Br)c(Br)[nH]1)c1cc(Br)c(Br)[nH]1 [Compound 27] | > 10 µM | inactive | anti-parasitic activity against T. cruzi (in words) (T. cruzi epimastigotes): weak activity; anti-parasitic activity against L. (L.) amazonensis (in words) [2]: active, but considerably less potent
15 | CN(CCCCNC(=O)c1cc(Br)c(Br)[nH]1)CCCNC(=O)c1cc(Br)c(Br)[nH]1 [Compound 16, N-Methyl-pseudoceratidine] | 4 ± 1 µM | still active | –
16 | O=C(O)c1cc(Br)c(Br)[nH]1 [4,5-dibromo-1H-pyrrole-2-carboxylic acid] | – | – | anti-parasitic activity against P. falciparum (P. falciparum [4]): 5.8 µg/mL
17 | O=C(NCCCCNCCCNC(=O)c1cc(Br)c(Br)[nH]1)c1cc(Br)c(Br)[nH]1 [Compound 1, pseudoceratidine] | 1.1 ± 0.1 µM | – | anti-parasitic activity against L. (L.) infantum (in words) [1]: essentially inactive; anti-parasitic activity against T. cruzi (in words) (T. cruzi epimastigotes): essentially inactive; HepG2 MDL50+/−S.D. (HepG2): 16 ± 1 (14.6 – 17.4) μM; stage-specific inhibitory activity (in words) (P. falciparum [5]): inhibitory activity in the early ring stages; anti-parasitic activity against L. (L.) amazonensis (in words) [2]: essentially inactive; interaction effect in combination with artesunate (P. falciparum [6]): additive; toxicity for HepG2 cells by microscopic morphology (HepG2 cells): not toxic
18 | O=C(NCCCCCCCCNC(=O)c1cc(Br)c(Br)[nH]1)c1cc(Br)c(Br)[nH]1 [Compound 21] | > 10 µM | inactive | –
19 | Nc1ncc(/C=C/CNC(=O)c2cc(Br)c(Br)[nH]2)[nH]1 [Oroidin] | – | – | activity against T. brucei rhodesiense (T. brucei rhodesiense): 17.3 µg/mL; activity against T. cruzi (in words) (T. cruzi): inactive; anti-parasitic activity against P. falciparum (P. falciparum [4]): 3.9 µg/mL; activity against Leishmania donovani (in words) (Leishmania donovani): inactive
20 | COC(=O)c1cc(Br)c(Br)[nH]1 | – | – | anti-parasitic activity against P. falciparum (P. falciparum [4]): 7.9 µg/mL
21 | Cc1ccc(C(=O)NCCCCNCCCNC(=O)c2ccc(C)o2)o1 [Compound 51] | – | completely inactive | –
22 | O=C(NCCCCCCNCCCCCCNC(=O)c1cc(Br)c(Br)[nH]1)c1cc(Br)c(Br)[nH]1 [Compound 25] | 2 ± 1 µM | as active as pseudoceratidine | –
23 | O=C(NCCCNCCCCNCCCNC(=O)c1cc(Br)c(Br)[nH]1)c1cc(Br)c(Br)[nH]1 [Compound 23] | 1.9 ± 1.2 µM | as active as pseudoceratidine | intracellular parasitism (in words) [3]: reduced in a dose-dependent manner; reduction of the amastigote number over the control group [3]: approximately 80%; anti-parasitic activity against L. (L.) amazonensis (in words) [2]: active, but considerably less potent; EC50 (P. falciparum (3D7); read-out: P. falciparum (3D7) EC50+/−S.D., 3D7 sensitive strain, SYBR green): 2 ± 1 µM
24 | O=C(NCCCCCNC(=O)c1cc(Br)c(Br)[nH]1)c1cc(Br)c(Br)[nH]1 [Compound 20] | > 10 µM | inactive | anti-parasitic activity against T. cruzi (in words) (T. cruzi epimastigotes): good anti-parasitic activity; anti-parasitic activity against L. (L.) amazonensis (in words) [2]: active, but considerably less potent

Reference: paper PMC5989537 (Journal of natural products, 2018)
